Screening data: PubChem, several laboratories
PP1 counter = counter-screen for PP5 inhibitors: inhibitors of human PP1-alpha | P62136 | purified PP1alpha, OMFP fluorescence | inhibition, % at 6.7 µM | 0.9% of 320,000 active | AID 2235;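 active means inhibition above the mean inhibition of all tested compounds plus 3 SD, computed separately for each screening campaign, cut at about 15% in these data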
Target sequence (P62136 whole entry, looked up): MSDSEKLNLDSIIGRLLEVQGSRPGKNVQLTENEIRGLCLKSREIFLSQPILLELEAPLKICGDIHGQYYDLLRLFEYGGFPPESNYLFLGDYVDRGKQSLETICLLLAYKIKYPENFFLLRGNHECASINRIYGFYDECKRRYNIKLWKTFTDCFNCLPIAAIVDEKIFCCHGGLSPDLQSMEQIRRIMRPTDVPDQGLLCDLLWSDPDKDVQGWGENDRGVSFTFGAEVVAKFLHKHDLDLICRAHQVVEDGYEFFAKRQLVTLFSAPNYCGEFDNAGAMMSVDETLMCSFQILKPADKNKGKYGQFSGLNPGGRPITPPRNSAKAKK
PREPL inh = human PREPL enzyme inhibition | recombinant PREPL, fluorescence polarization activity-based probe | 0.68% of 320,000 active | inhibition, % at 5.96 µM | Q4J6C6; in the data active means inhibition above about 43%;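 further: 0% = enzyme with DMSO and 100% = wells lacking enzyme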
UCH37 DUB inh = inhibitors of human deubiquitinating enzyme UCH37; Q9Y5K5; purified proteasome/UCH37, Ub-AMC cleavage fluorescence; inhibition, % (no concentration beside the values); 0.33% of 330,000 active; AID 588478;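 active means mean inhibition over replicate wells above about 20%, limit read from the data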;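 further: 0% = compound-free wells with enzyme and 100% = wells lacking proteasome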
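assay system = human UCH37 enzyme supplied as purified proteasome complex | amount = proteasome at 0.15 nM in the dispensed enzyme solution | schedule = 30 min compound-proteasome preincubation then 25 min substrate reaction, room temperature | measured by = fluorescence, ex 355 nm, em 460 nm | benchmarks = no-proteasome wells (full inhibition) and compound-free wells (no inhibition)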
CTSL1 counter = blocks F. hepatica cathepsin L1 in PFM18AAP counter-screen. inhibition, % at 5.96 µM. recombinant F. hepatica cathepsin L1, Z-Leu-Arg-MCA fluorescence. 0.49% of 300,000 active;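 active means inhibition above the mean of all tested compounds plus 3 SD, set per screening campaign, cut at about 17% in these data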;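 further: 0% = plate median of test compound wells and 100% = 1 µM Z-Phe-Ala-diazomethylketone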
UBC13 inh = human UBC13 polyubiquitination inhibition; P61088; UBC13 polyubiquitin chain formation, TR-FRET; inhibition, % at 20 µM; 0.47% of 330,000 active; in the data active means inhibition above about 45%, passing the limit was not always enough
Target sequence (P61088 whole entry, looked up): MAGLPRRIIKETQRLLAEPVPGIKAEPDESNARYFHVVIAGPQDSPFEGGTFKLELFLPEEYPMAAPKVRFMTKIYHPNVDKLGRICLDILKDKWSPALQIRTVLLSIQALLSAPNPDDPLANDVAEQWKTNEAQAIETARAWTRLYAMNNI
PP5 inh = inhibitors of human protein phosphatase 5 (PP5) | purified PP5c, OMFP substrate fluorescence | inhibition, % at 6.7 µM | 0.18% of 320,000 active;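 active means inhibition above the campaign's mean inhibition across all tested compounds plus 3 SD, cut at about 9.5% in these data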;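 further: 0% = DMSO only and 100% = 100 µM cantharidin control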
An asterisk follows results filed as active; . = no result given. Most compounds without a hit are left out; they make up all but 2.3% or so of the library.

SMILES	PP1 counter	PREPL inh	UCH37 DUB inh	CTSL1 counter	UBC13 inh	PP5 inh
O=C1S/C(=C/c2ccc(N3CCOCC3)o2)C(=O)N1Cc1c(F)cccc1Cl	-2	3	7	49*	-253	-2
NC(=O)c1ccc(N=Cc2ccc([N+](=O)[O-])s2)cc1	0	4	62*	11	.	2
C/C(C=NNC(=O)Cc1cc(=O)[nH][nH]1)=C\c1ccccc1	.	.	0	.	.	.
CN(C)C=NC(=S)Nc1cc(Cl)cc(Cl)c1	.	.	1	.	.	.
CCN(CC)c1ccc(C=NN2CCN(Cc3ccc(C)cc3)CC2)c(O)c1	.	.	2	.	.	.
O=C(Nc1ccc(S(=O)(=O)O)cc1)c1ccc2c(c1)S(=O)(=O)c1ccccc1C2=O	2	-8	4	-1	1	-3
CC(C)N=C1NN=C(c2ccc(F)cc2)CS1	2	2	10	17*	-7	1
COc1ccc(-n2cnc3cc(NS(=O)(=O)c4ccc(C)cc4)ccc32)cc1	0	-38	.	0	-9	12*
O=C(C=NO)Nc1ccccc1	.	.	0	.	.	.
CC[n+]1c(/C=C/N(C)c2ccccc2)oc2ccc(F)cc21	4	3	24*	-1	-18	7
Cc1cc(NC(=S)N(Cc2ccc(Cl)cc2)Cc2ccc(C(=O)O)cc2)ccc1Cl	16*	-9	-2	8	-16	4
c1ccc2c(c1)ncn2CCCCOc1ccc2c(c1)CCC2	16*	30	4	-3	17	5
Cc1cc2oc(=O)cc(C)c2cc1NC(=O)CCl	0	6	.	79*	-2	-1
C#CCOCCOCCOCCNc1nc(N2CCN(C(=O)C([C@@H](C)CC)n3cc(C(N)CO)nn3)CC2)nc(N2CCN(C(=O)[C@H](CCC(=O)O)n3cc(C(N)Cc4ccc(O)cc4)nn3)CC2)n1 (stereo not given in full)	.	.	2	.	-10	.
CC(=O)Nc1ccc(NC(=O)Cn2nc(C(=O)Nc3ccc(C)cc3)ccc2=O)cc1	1	-1	2	47*	0	2
CSc1ccc(S(=O)(=O)N2CCC(C(=O)N3CCc4ccccc4C3)CC2)cc1	6	-12	3	19*	5	2
CC1(C)C(/C=C/C=C/C=C/C=C2\N(CCCCS(=O)(=O)O)c3ccc4ccccc4c3C2(C)C)=[N+](CCCCS(=O)(=O)[O-])c2ccc3ccccc3c21	59*	-27	4	-1	-74	3
CCOc1ccc(Cl)cc1Nc1nc(NCCO)nc(N2CCCC2)n1	-1	-3	1	1	37	3
COc1ccc(C(=O)Nn2c(SCC(=O)NC3CCCCC3)nc3ccccc3c2=O)cc1	4	13	-1	-1	31	6
CCc1ccc2[nH]c3nc(N/N=C/c4ccc(O)cc4O)nnc3c2c1	17*	19	.	3	-19	1
CCOc1ccc(NC(=O)Cn2cncc2-c2ccc([N+](=O)[O-])cc2)cc1	5	-6	4	-2	.	2
O=C1SCCC1NS(=O)(=O)c1ccc([N+](=O)[O-])cc1 (stereo not given)	0	11	4	21*	-1	1
O=C(Nc1ncn[nH]1)c1cc(S(=O)(=O)Nc2ccc(Cl)cc2)ccc1Cl	3	-3	0	2	-1	2
Cc1ccc(NC(=S)Nc2ccccn2)cc1C	-2	5	3	0	7	1
Cc1ccc(C)c(NC(=O)C2C3C=CC(O3)C2C(=O)O)c1 (stereo not given)	.	.	1	.	4	.
SMILES	PP1 counter	PREPL inh	UCH37 DUB inh	CTSL1 counter	UBC13 inh	PP5 inh
COc1ccc(CNC(=O)C2(CC3CC(c4ccccc4)=NO3)CCN(C(=O)C3CCCC3)CC2)cc1 (stereo not given)	-4	3	30*	-2	11	1
O=C(/C=C/c1ccccc1)C1C(=O)c2ccccc2C1=O	4	8	8	-3	-24	2
C=CCOc1ccc(C=NNC(=O)CN2CCCCC2)cc1OC	.	.	6	.	.	.
COc1cc(C(c2oc(CO)cc(=O)c2O)c2oc(CO)cc(=O)c2O)cc(OC)c1OC	0	-2	3	51*	-12	2
Cc1cccc2sc(NNC(=O)c3ccc(S(=O)(=O)N4CCc5ccccc5C4)cc3)nc12	16*	3	2	3	-74	2
CC(C)(C)OC(=O)COc1cc(OCC(=O)OC(C)(C)C)c2c(=O)cc(-c3ccccc3)oc2c1	17*	-18	-18	11	-3	7
Cc1ccc(-c2csc(C3C(N)=NC(S)=C(C#N)C34CCCCC4)n2)cc1 (stereo not given)	17*	15	1	1	-12	4
Cc1cccc2c(C(=O)N3CCN(c4ccccn4)CC3)cc(-c3cccc(Br)c3)nc12	15*	-22	4	-1	-13	1
O=C(CN1CCN(c2cccc(Cl)c2)CC1)NCc1ccccc1	-5	-11	3	24*	2	0
CCOc1ccc(/C=C/C2=Cc3c(sc(NC(=O)CSc4n[nH]c(N)n4)c3C#N)C(C)(C)C2)cc1	22*	-13	-38	-3	-24	2
Cc1ccc(C(=O)NCCCN2CCOCC2)cc1S(=O)(=O)N1CCOCC1	-4	-1	4	.	2	2
Cc1cc2c(cc(C(=O)OC(C(=O)NCc3ccco3)C(C)C)n2C)o1 (stereo not given)	0	8	3	24*	-9	3
CCOC(=O)/C(C#N)=C1/C=CN(c2ccccc2)C=N1	-3	-6	21*	5	-16	0
CC(CC(=O)Nc1ccc(Cl)cc1Cl)=NNC(=O)c1cnccn1	.	.	-2	.	.	.
Cc1ccc(/C=C/C(=O)OC(C)C(=O)Nc2ccc(Cl)cn2)o1 (stereo not given)	3	2	-2	28*	-3	0
CCN(CC)c1ccc(C=NNC(=O)c2ccccn2)cc1	.	.	5	.	.	.
NC(=O)c1nsc(C(=O)N(c2ccccc2)C(C(=O)NC2CCCC2)c2ccc3ncccc3c2)c1N (stereo not given)	5	2	-77	3	41	2
Cc1ccccc1Nc1cc2ccccc2c(=O)[nH]1	4	6	18	83*	-53	5
